As a reminder, the IC50 is the concentration that gives 50% inhibition.

The results in this text go back to ChEMBL document CHEMBL2203278, “N-Phenyl-4-hydroxy-2-quinolone-3-carboxamides as selective inhibitors of mutant H1047R phosphoinositide-3-kinase (PI3Kα)” (Bioorg Med Chem, 2012).

Test [1] has as its system Phosphatidylinositol 4,5-bisphosphate 3-kinase catalytic subunit alpha isoform (Homo sapiens), P42336 [H1047R]. As to the kind of experiment: Inhibition of PI3Kalpha H1047R mutant in human HCT116 cells assessed as inhibition of Akt phosphorylation at S473 residue relative to DMSO. In kind it is cell-based. To be noted: HCT-116. The essentials:
(§1)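 AKT activation was read as pAKT on immunoblots of lysates from compound-treated HCT116-WT and HCT116-MUT cells, tested at a single concentration. Lysate protein was measured by the […]. Blots were blocked in 5% milk/TBST, probed with primary antibody (1:1000) and HRP secondary (1:1000), and developed by ECL. Band areas were quantified relative to DMSO.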

The target in test [2] is Phosphatidylinositol 4,5-bisphosphate 3-kinase catalytic subunit alpha isoform (Homo sapiens) (UniProt P42336). Description: Inhibition of PI3Kalpha in human HCT116 cells assessed as inhibition of Akt phosphorylation at S473 residue relative to DMSO. The following applies: HCT-116. In kind it is cell-based. In a few lines:
as §1

For test [3], the system named is Phosphatidylinositol 4,5-bisphosphate 3-kinase catalytic subunit alpha isoform (Homo sapiens), P42336 [H1047R]. Description: Inhibition of PI3Kalpha H1047R mutant in human HCT116 cells assessed as increase in PARP cleavage relative to LY294002. The class given is cell-based. To be noted: HCT-116. In a few lines:
(§2)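 Apoptosis was assessed in HCT116-WT and HCT116-MUT cells, each treated with compound at a single concentration, by immunoblot for the 88 kDa cleaved PARP product. Blots were blocked in 5% milk/TBST, probed with primary antibody (1:1000) and peroxidase secondary (1:1000), and developed by ECL. Band areas were quantified by densitometry relative to LY294002.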

Test [4] addresses Phosphatidylinositol 4,5-bisphosphate 3-kinase catalytic subunit alpha isoform (Homo sapiens) (UniProt P42336). As to the kind of experiment: Inhibition of PI3Kalpha in human HCT116 cells assessed as increase in PARP cleavage relative to LY294002. In kind it is cell-based. To be noted: HCT-116. In a few lines: as §2
For test [5], the system named is HCT-116. Description: Growth inhibition of human HCT116 cells expressing PI3Kalpha H1047R mutant by MTT assay. In kind it is functional, cell-based. In a few lines:
(§3)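 Growth of parental (WT) and H1047R-mutant HCT116 cells was measured by MTT assay, with absorbance read at 570 nm.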
(Tetrazolium dyes change colour on reduction, which living cells bring about.)

Test [6] concerns Phosphatidylinositol 4,5-bisphosphate 3-kinase catalytic subunit alpha isoform (Homo sapiens), P42336 [H1047R]. As to the kind of experiment: Inhibition of PI3Kalpha H1047R mutant in human HCT116 cells relative to LY294002. In kind it is cell-based. The following applies: HCT-116. In a few lines: (§4)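 PI3K kinase activity was assayed in lysates of compound-treated HCT116-WT and HCT116-MUT cells, using a single compound concentration. Cells were washed with PBS, lysed, and the supernatants were collected by centrifugation for 15 min. Resulting band areas were quantified densitometrically relative to LY294002.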

Test [7] addresses Phosphatidylinositol 4,5-bisphosphate 3-kinase catalytic subunit alpha isoform (Homo sapiens) (UniProt P42336). As to the kind of experiment: Inhibition of PI3Kalpha in human HCT116 cells relative to LY294002. In kind it is cell-based. To be noted: HCT-116. The essentials:
as §4

The test system of test [8] is HCT-116. Description: Growth inhibition of human HCT116 cells by MTT assay. In kind it is functional, cell-based. The essentials: as §3
Test [9] concerns HCT-116. Description: Selectivity index, ratio of IC50 for human HCT116 cell to IC50 for PI3Kalpha H1047R mutant expressing human HCT116 cell. The class given is functional.

Chain of Phosphatidylinositol 4,5-bisphosphate 3-kinase catalytic subunit alpha isoform (Homo sapiens) (P42336 whole entry, canonical isoform): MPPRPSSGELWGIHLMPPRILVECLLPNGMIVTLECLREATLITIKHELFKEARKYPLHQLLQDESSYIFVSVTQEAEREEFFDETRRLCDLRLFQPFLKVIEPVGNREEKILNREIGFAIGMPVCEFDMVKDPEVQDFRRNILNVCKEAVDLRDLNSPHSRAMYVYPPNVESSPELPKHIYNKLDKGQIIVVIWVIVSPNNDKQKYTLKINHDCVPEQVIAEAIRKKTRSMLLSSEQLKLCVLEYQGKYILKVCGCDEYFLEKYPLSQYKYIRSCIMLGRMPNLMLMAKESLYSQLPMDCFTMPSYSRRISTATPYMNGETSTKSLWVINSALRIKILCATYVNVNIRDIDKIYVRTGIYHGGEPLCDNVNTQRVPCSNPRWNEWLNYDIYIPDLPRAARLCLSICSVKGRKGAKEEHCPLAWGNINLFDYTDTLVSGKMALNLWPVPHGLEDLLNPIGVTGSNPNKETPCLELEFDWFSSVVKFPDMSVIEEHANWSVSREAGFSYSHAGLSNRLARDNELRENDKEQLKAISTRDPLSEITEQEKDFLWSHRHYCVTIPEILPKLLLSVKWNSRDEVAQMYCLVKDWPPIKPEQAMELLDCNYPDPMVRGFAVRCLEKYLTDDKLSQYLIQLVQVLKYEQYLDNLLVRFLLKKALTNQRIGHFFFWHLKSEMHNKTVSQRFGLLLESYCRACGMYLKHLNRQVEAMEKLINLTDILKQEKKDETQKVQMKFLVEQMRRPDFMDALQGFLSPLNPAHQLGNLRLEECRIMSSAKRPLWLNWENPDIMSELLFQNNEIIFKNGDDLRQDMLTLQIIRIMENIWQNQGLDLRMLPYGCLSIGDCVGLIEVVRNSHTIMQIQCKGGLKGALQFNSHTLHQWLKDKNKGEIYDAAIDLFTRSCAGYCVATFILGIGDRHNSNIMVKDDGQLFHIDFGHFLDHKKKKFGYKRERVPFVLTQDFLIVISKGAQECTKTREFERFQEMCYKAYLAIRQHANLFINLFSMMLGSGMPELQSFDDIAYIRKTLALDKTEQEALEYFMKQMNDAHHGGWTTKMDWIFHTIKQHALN
Chain of Phosphatidylinositol 4,5-bisphosphate 3-kinase catalytic subunit alpha isoform (Homo sapiens), P42336 [H1047R] (P42336 whole entry H1047R, canonical isoform): as the sequence (P42336 whole entry, canonical isoform) above, with H1047R counted along it

Consider `O=c1cc(N2CCOCC2)oc2c(-c3ccccc3)cccc12`, for which the fold change (FC) in test [1] is 0.41; in test [2], 0.01.
Turning to `O=C(NCc1ccccc1)c1cnc2ccccc2c1`, the fold change (FC) in test [3] stood at 0.06; in test [1] it was 0.3; in test [4], 0.81; in [6] it was 0.87; in test [2], 1.59; in [7] it was 0.7. In addition, the IC50 in [5] came out at 120 µM; in test [8] it was 65 µM.
`O=C(Nc1ccccc1F)c1c(O)c2cccc(F)c2[nH]c1=O`: the fold change (FC) in [3] is 5.05; in test [1] it was 1.23; in test [4] it was 0.88; in [6] it was 0.75; in test [2], 1.6; in test [7], 0.69. Further, the “Ratio IC50” value in [9] is 6. The results for the concentration for half-maximal inhibition (IC50) in test [5] and in test [8] were 3.6 µM and 22 µM, respectively.
Consider `O=C(NCc1ccccc1)c1cnc2ccccc2c1O`, for which the fold change (FC) was found to be 0.2 in test [3]; 0.2 in test [1]; 0.71 in test [4]; 0.88 in test [6]; 1 in test [2]; 0.56 in test [7]. The half-inhibitory concentration (IC50) in test [5] turned out to be 19 µM; in test [8], 24 µM.
Take `O=C(Nc1ccc(F)cc1)c1c(O)c2cc(F)ccc2[nH]c1=O`: the fold change (FC) in test [3] amounted to 1.37; in [1] it was 0.86; in test [4] it was 1.01; in test [6] it was 0.59; in test [2], 0.95; in test [7], 0.65. In [9], the “Ratio IC50” value amounted to 2.2. Further, the IC50 in [5] was 6.9 µM; in [8], 15 µM.
Take `O=C(Nc1cccc(F)c1)c1c(O)c2ccc(F)cc2[nH]c1=O`: the fold change (FC) in test [3] was determined as 1.35; in test [1], 0.51; in test [4], 0.4; in [6] it was 0.9; in test [2] it was 1.01; in [7] it was 0.75. Further, the “Ratio IC50” value in test [9] is given as 23. Moreover, the 50% inhibitory concentration (IC50) in test [5] was 0.28 µM; in [8] it was 6.5 µM.
As to `O=C(Nc1ccccc1)c1c(O)nc2ccccc2c1O`, the fold change (FC) came to 4.99 in [3]; 0.4 in test [1]; 0.01 in test [4]; 0.71 in [6]; 0.11 in [2]; 0.89 in test [7]. Besides, in test [9], the “Ratio IC50” value is on record as 3.8. Moreover, the IC50 in test [5] was determined as 2.5 µM; in test [8] it was 9.4 µM.
In the case of `COc1ccc(NC(=O)c2c(O)c3cc(OC)ccc3[nH]c2=O)cc1`, the fold change (FC) was 3.9 in test [3]; 0.44 in [1]; 0.01 in [4]; 0.64 in test [6]; 1.66 in test [2]; 0.82 in [7]. Besides, the “Ratio IC50” value in test [9] is 10. Moreover, the results for the IC50 in test [5] and in test [8] were 6.3 µM and 64 µM, respectively.
For `Cn1c(=O)c(C(=O)Nc2ccccc2)c(O)c2ccccc21`, the values for the IC50 in test [5] and in [8] were 100 µM and 110 µM, respectively.
Consider `Cc1ccc(NC(=O)c2c(O)c3cc(C)ccc3[nH]c2=O)cc1`, for which the fold change (FC) in test [3] turned out to be 1.14; in [1], 0.41; in test [4] it was 1; in [6], 0.79; in test [2], 1.66; in [7], 0.75. In addition, the “Ratio IC50” value in [9] came out at 4.8. Also, the IC50 in [5] worked out at 5.6 µM; in test [8], 27 µM.
Take `O=C(NCc1ccccc1)c1cc2ccccc2[nH]c1=O`: the fold change (FC) was found to be 0.05 in test [3]; 0.13 in test [1]; 0.92 in [4]; 0.8 in [6]; 0.09 in test [2]; 0.14 in test [7]. In addition, the values for the half-inhibitory concentration (IC50) in [5] and in test [8] were 330 µM and 420 µM, respectively.
